A selection: hits, their analogues and other compounds. The true share with any hit is near 1.6%.
HNF4A DNA FP: change in binding of human HNF4A to DNA, primary screen, biochemical, fluorescence polarization, FITC-DNA | activity change, % at 10 µM | 360,000 compounds, 0.3% hits | 1 h; in the data active means activity change above about 30%, passing the limit was not always enough
Target sequence (P41235 whole entry, looked up): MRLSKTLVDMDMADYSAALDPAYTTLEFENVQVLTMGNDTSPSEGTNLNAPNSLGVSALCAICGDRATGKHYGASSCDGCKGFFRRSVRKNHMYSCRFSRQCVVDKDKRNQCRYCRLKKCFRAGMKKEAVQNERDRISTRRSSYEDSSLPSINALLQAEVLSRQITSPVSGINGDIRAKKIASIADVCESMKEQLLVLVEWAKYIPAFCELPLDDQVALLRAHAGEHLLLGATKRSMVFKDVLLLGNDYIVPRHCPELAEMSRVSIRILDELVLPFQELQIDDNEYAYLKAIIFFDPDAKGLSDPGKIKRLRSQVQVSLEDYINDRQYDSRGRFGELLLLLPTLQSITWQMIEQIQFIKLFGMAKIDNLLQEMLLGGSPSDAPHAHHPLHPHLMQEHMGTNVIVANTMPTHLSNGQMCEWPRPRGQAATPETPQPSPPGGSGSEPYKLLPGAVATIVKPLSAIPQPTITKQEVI
TPT1 inh: Candida albicans TPT1 enzyme inhibitors, primary screen, biochemical, fluorescence polarization. tRNA 2'-phosphotransferase TPT1 (Candida albicans SC5314). recombinant caTPT1, FP RNA substrate dephosphorylation. inhibition, % at 5 µM. 300,000 compounds, 0.81% hits;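 active means inhibition above the mean of all tested compounds plus 3 SD, set per screening campaign, cut at about 24% in these data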;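 further: plate controls were DMSO alone for no effect and ferristatin control at 100 nM for full effect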
Rpn11 block: Rpn11 (PSMD14) deubiquitinase inhibitors, primary screen, biochemical, fluorescence polarization, uHTS; human 26S proteasome, Ub4-pepOG fluorescence polarization; 20S core pre-blocked with epoxomicin; AID 588493, 2011; 360,000 compounds, 0.59% hits; inhibition, % at 20 µM;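 active means inhibition at 20 µM, scaled to each plate's controls, above about 33%, limit read from the data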
CSN deneddyl inh: inhibitors of CSN-mediated cullin deneddylation, primary screen, biochemical, fluorescence polarization, uHTS | COP9 signalosome complex subunit 5 (Homo sapiens), Q92905 | AID 651999, 2013 | Purified CSN, SCF-Nedd8-OG deneddylation | inhibition, % at 12.5 µM | 360,000 compounds, 0.38% hits;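 active means pattern-corrected inhibition above about 35%, with an unprinted fluorescence ratio check between 0.5 and 1.5, limit read from the data, passing the limit was not always enough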;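 further: 0% = enzyme with substrate and 100% = substrate without enzyme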
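Assay system: purified human Csn5 enzyme expressed in HEK293T cells; Input: 0.24 nM Csn5 enzyme, final concentration; Reagent: 10 nM SCFSkp2-Nedd8OG; Compound dosing: 12.5 µM single point; Times: reaction 90 min, room temperature; Technique: fluorescence polarization readout.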
SENP1 FRET inh: human SENP1 catalytic domain inhibitors, primary screen, biochemical, FRET, uHTS. Sentrin-specific protease 1 (Homo sapiens), Q9P0U3. recombinant SENP1 catalytic domain, CyPet-SUMO1-YPet FRET cleavage. inhibition, % at 10 µM. 360,000 compounds, 0.21% hits;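 active means inhibition at least 30% at 10 µM, raw YFP signal under a set limit, fluorescence ratio 0.5 to 1.5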;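 further: 0% = enzyme with DMSO and 100% = no enzyme wells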
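Material – human SENP1 catalytic domain · Input – SENP1 enzyme, 20 pM final · Compound dosing – single concentration of 10 µM compound, 0.5% DMSO final · Timing – enzyme reaction for 50 min at room temperature, dark · Measured by – FRET fluorescence in CFP and YFP emission channels · Control set – no-enzyme wells low, DMSO-plus-enzyme wells high control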
caTPT1 confirm: Candida albicans TPT1 inhibitors, confirmation, biochemical, fluorescence polarization, triplicate; inhibition, % at 5 µM; 2,400 compounds, 74% hits; shares compounds with TPT1 inh; recombinant caTPT1, RNase T1 coupled; AID 2149, 2009;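 active means inhibition above the primary screen limit, the mean inhibition of all tested compounds plus 3 SD, cut at about 25% in these data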
RNase T1 inh: RNase T1 inhibitors, counter-screen for TPT1 inhibitor project, biochemical, fluorescence polarization; 2,400 compounds, 83% hits; RNase T1 cleavage, 1536-well; shares compounds with TPT1 inh; inhibition, % at 5 µM; AID 2153, 2009;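 active means inhibition above the solvent-only control well mean plus 3 SD, limit set per screening run, cut at about 23% in these data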;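 further: plate controls were DMSO wells with enzyme for no effect and wells without RNase T1 for full effect; inhibitors block cleavage so intact labeled substrate keeps polarization high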
Target sequence (P00651 whole entry, looked up): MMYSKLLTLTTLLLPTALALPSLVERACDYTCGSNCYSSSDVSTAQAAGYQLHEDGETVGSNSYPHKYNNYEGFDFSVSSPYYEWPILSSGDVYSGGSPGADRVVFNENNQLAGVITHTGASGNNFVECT
Rpn11 confirm: Rpn11 (PSMD14) deubiquitinase inhibitors, confirmation, biochemical, fluorescence polarization, single concentration; inhibition, % at 20 µM; 1,900 compounds, 29% hits; shares compounds with Rpn11 block; purified human 26S proteasome, Ub4-pepOG fluorescence polarization; proteasome pretreated with epoxomicin; AID 602318, 2012
MMP-2 inh: MMP-2 enzyme inhibition, confirmation, counter-screen for RPN11 inhibitor project, biochemical, fluorescence, single concentration | recombinant MMP-2, FRET peptide cleavage fluorescence | AID 602330, 2012 | inhibition, % at 20 µM | 1,900 compounds, 4% hits | shares compounds with Rpn11 block;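 further: human MMP-2 activated beforehand with APMA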
Thrombin inh: bovine thrombin protease inhibition, confirmation, counter-screen for Rpn11 inhibitor project, biochemical, fluorescence polarization, single concentration | shares compounds with Rpn11 block | bovine thrombin cleavage of Ub4-pepOG | inhibition, % at 20 µM | 1,900 compounds, 13% hits | AID 602333, 2012;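 active means mean inhibition at least 40% at 20 µM, or signal 3 deviations below plate average, so some actives read negative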;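 further: plate controls were thrombin with DMSO for no effect and buffer wells lacking thrombin for full effect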
SENP1 inh conf: human SENP1 catalytic domain inhibitors, confirmation, biochemical, FRET endpoint, single concentration. shares compounds with SENP1 FRET inh. recombinant SENP1, CyPet-SUMO1-YPet FRET cleavage. inhibition, % at 10 µM. 520 compounds, 34% hits. AID 651678, 2012; in the data active means inhibition mostly above about 35%, no sharp cut-off; inactive means mostly below about 32%;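 further: 0% = enzyme with DMSO and 100% = no enzyme control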
SENP1 kinetic: human SENP1 catalytic domain inhibitors, confirmation, biochemical, kinetic FRET, single concentration; shares compounds with SENP1 FRET inh; inhibition, % at 10 µM; recombinant SENP1, CyPet-SUMO1-YPet FRET kinetic cleavage; 520 compounds, 26% hits; in the data active means inhibition mostly above about 32%, no sharp cut-off; inactive means mostly below about 29%;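 further: 0% = DMSO with enzyme and 100% = no enzyme substrate only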
HNF4a DNA conf: change in HNF4A binding to DNA, retest, confirmation, biochemical, fluorescence polarization, FITC-DNA; shares compounds with HNF4A DNA FP; 1 h; activity change, % at 12.5 µM; 210 compounds, 99% hits; AID 1224897, 2016; call rule not given here
An asterisk follows results filed as active; . = no result shown. Unless noted, no stated cut-off is given here; in the data, active means inhibition above about 40%; inactive means the rest.

SMILES	HNF4A DNA FP	TPT1 inh	Rpn11 block	CSN deneddyl inh	SENP1 FRET inh	caTPT1 confirm	RNase T1 inh	HNF4a DNA conf	others
O=C(O)CSc1nc2ccc(Cl)cc2[nH]1	-1	0	-4	-2	2	.	.	.
Cc1ccc2c(c1)C(=C(C#N)C#N)CCN2	33	.	35	13	36*	.	.	.	SENP1 inh conf=52*;SENP1 kinetic=33*
Cc1cccnc1NC(=O)CCCNC(=O)c1ccc(Cl)cc1	4	-5	0	0	1	.	.	.
CN1CCc2c(sc(NC(=O)c3ccc(S(=O)(=O)N4CCCC4)cc3)c2C(N)=O)C1	36*	116*	.	14	-28	133*	134*	32*
O=C(Nc1cccc2nsnc12)c1ccc(-c2cccc(Cl)c2)o1	27	31*	72*	21	9	30*	38*	.	Rpn11 confirm=21;MMP-2 inh=6;Thrombin inh=10
COc1cc(/C=C2\N=C3CCCCCN3C2=O)ccc1O	47*	50*	152*	57*	37*	69*	73*	76*	Rpn11 confirm=88*;MMP-2 inh=-27;Thrombin inh=67*
CCOC(=O)Cc1nnc(NC(=O)CCc2ccccc2)s1	-3	0	-4	2	0	.	.	.
CC(C)[C@@H](CO)NC(=O)[C@H]1O[C@@H](n2cnc3c(N)ncnc32)[C@H](O)[C@@H]1O	-2	.	2	-1	-2	.	.	.
COc1ccc(F)cc1-c1cc(C(=O)NC2CCCCC2)[nH]n1	5	.	-2	5	-2	.	.	.
Cc1cc(C(=O)COC(=O)c2ccc(NC(=O)CC#N)cc2)c(C)n1CCc1ccc(F)cc1	15	.	53*	10	-33	.	.	.	Rpn11 confirm=23;MMP-2 inh=-19;Thrombin inh=17
Cc1sc2nc(CSc3nnnn3-c3ccc(Cl)cc3)[nH]c(=O)c2c1C	38*	31*	.	34	-27	40*	49*	33*
Nc1nnc(SCc2nc3scc(-c4ccccc4)c3c(=O)[nH]2)s1	45*	36*	70*	13	18	41*	54*	56*	Rpn11 confirm=70*;MMP-2 inh=0;Thrombin inh=60*
N#CC1=C(N)Oc2cc(N)ccc2C1c1cccnc1 (centres undefined)	0	-1	-6	-2	-29	.	.	.
COC(=O)C[C@@H]1CC[C@H](NC(=O)Nc2ccc(OC)cc2)[C@@H](CO)O1	3	.	.	-5	2	.	.	.
COc1nc(N/N=C/c2ccc(-c3ccccc3[N+](=O)[O-])o2)nc(N2CCOCC2)n1	-1	3	0	-5	-3	.	.	.
O=c1ccc(-c2ccc(S(=O)(=O)Nc3ccc(F)cc3)s2)n[nH]1	0	-4	1	0	3	.	.	.
CC(=O)Nc1ccc(S(=O)(=O)NCc2nc(-c3cccc(C)c3)no2)cc1	62*	41*	.	16	-35	73*	80*	64*
COc1ccc(NC(=O)COc2ccc(/C=N/NC(=O)c3cccnc3)cc2OC)cc1	3	0	-8	-1	3	.	.	.
CC(C)C(C(=O)NC1CCCC1)N1CCN(c2ncccc2C#N)CC1 (centres undefined)	-18	.	.	-11	16	.	.	.
COc1ccccc1N1C(=O)S/C(=C\c2ccc(C)s2)C1=O	43*	34*	96*	27	40*	38*	53*	76*	Rpn11 confirm=57*;MMP-2 inh=-28;Thrombin inh=22;SENP1 inh conf=13;SENP1 kinetic=14
COc1cc(/C=C/c2nc3ccccc3c(=O)[nH]2)cc(Cl)c1O	40*	41*	69*	21	-24	71*	74*	.	Rpn11 confirm=2;MMP-2 inh=12;Thrombin inh=158*
COc1ccc(NC(=O)C2CC(=O)N/C(=N/N=C/c3ccccc3)S2)cc1 (centres undefined)	-1	0	-3	9	2	.	.	.
CCN1C(=O)/C(=C/C=C2/Sc3ccccc3N2CCO)SC1=S	36*	40*	52*	30	13	33*	45*	.	Rpn11 confirm=26;MMP-2 inh=18;Thrombin inh=12
Cc1ccc(S(=O)(=O)N2CCN(C(=O)COC(=O)c3cnc(C)cn3)CC2)c(C)c1	1	-2	3	3	3	.	.	.
Cn1cccc1/C=C1\SC(=S)N(NC(=O)c2cccc(Cl)c2)C1=O	61*	86*	.	36*	-94	98*	111*	97*
CN(C)c1ccc(-c2sc(Nc3ccccc3)n[n+]2-c2ccc(F)cc2)cc1	69*	35*	18	7	16	93*	98*	80*

Source: PubChem BioAssay
